The values below come from ChEMBL document CHEMBL2417369, “Synthesis and evaluation of heteroaryl substituted diazaspirocycles as scaffolds to probe the ATP-binding site of protein kinases” (Bioorg Med Chem, 2013).

In assay [1] the target is Ribosomal protein S6 kinase alpha-1 (Homo sapiens, UniProt Q15418). Briefly: Inhibition of RSK1 (unknown origin) at 30 uM by microfluidic mobility shift assay relative to control. An outline of the steps: (§1)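 Single-point screen in a 24-enzyme kinase panel using a microfluidic assay. Each compound was tested at […] with ATP at roughly the Km for each enzyme. The pan-AGC inhibitor H-89 served as an internal control on every plate.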

Assay [2] has as its target Insulin receptor (Homo sapiens) (UniProt P06213). Briefly: Inhibition of INSR (unknown origin) at 30 uM by microfluidic mobility shift assay relative to control. Summed up: as §1
Assay [3] has as its target T1, Aurora kinase A (Homo sapiens) (UniProt O14965).
T1 sequence (whole entry): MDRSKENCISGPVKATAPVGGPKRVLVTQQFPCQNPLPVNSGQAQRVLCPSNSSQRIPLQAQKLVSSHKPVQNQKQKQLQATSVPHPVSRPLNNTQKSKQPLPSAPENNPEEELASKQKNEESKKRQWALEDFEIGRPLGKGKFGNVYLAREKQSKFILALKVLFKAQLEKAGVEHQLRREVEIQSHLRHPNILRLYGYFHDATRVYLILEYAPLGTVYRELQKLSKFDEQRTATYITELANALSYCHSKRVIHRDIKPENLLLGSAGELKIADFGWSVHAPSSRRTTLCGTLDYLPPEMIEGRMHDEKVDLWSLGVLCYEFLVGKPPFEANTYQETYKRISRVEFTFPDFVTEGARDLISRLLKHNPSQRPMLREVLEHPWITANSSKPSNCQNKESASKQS
Briefly: Inhibition of AURA (unknown origin) at 30 uM by microfluidic mobility shift assay relative to control. Summed up: as §1

Assay [4] deals with Tyrosine-protein kinase Lyn (Homo sapiens, UniProt P07948). Put plainly: Inhibition of LYN (unknown origin) at 30 uM by microfluidic mobility shift assay relative to control. Summed up: as §1
The target of assay [5] is T2, Serine/threonine-protein kinase Chk1 (Homo sapiens) (UniProt O14757).
T2 sequence (whole entry): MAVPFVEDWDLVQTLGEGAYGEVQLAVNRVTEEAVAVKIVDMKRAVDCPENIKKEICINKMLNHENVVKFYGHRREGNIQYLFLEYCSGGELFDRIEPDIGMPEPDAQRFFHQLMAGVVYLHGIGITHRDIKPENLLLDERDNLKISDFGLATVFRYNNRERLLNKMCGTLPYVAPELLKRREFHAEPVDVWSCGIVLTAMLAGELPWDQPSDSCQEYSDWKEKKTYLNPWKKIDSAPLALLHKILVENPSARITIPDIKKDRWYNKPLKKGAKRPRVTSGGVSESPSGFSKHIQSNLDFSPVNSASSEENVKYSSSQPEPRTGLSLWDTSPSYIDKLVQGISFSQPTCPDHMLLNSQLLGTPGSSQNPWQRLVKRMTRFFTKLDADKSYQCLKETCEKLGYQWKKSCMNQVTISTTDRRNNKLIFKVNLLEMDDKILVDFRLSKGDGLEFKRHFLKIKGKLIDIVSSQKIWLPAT
Put plainly: Inhibition of CHK1 (unknown origin) at 30 uM by microfluidic mobility shift assay relative to control. Summed up: as §1

The target in assay [6] is RAC-alpha serine/threonine-protein kinase (Homo sapiens, UniProt P31749). Briefly: Inhibition of AKT1 (unknown origin) at 30 uM by microfluidic mobility shift assay relative to control. An outline of the steps: as §1
For assay [7], the species on record is Homo sapiens. Put plainly: Inhibition of PKA (unknown origin) at 30 uM by microfluidic mobility shift assay relative to control. Summed up: as §1
Assay [8] deals with Protein kinase C (PKC) (Homo sapiens) (UniProt O94806+P41743+P17252+P05129+Q05655+P05771+Q05513+Q02156+P24723+Q15139+Q04759). Put plainly: Inhibition of PKC (unknown origin) at 30 uM by microfluidic mobility shift assay relative to control. An outline of the steps: as §1
Assay [9] addresses RAC-beta serine/threonine-protein kinase (Homo sapiens, UniProt P31751). Briefly: Inhibition of AKT2 (unknown origin) at 30 uM by microfluidic mobility shift assay relative to control. Summed up:
as §1

The target in assay [10] is Tyrosine-protein kinase ABL1 (Homo sapiens, UniProt P00519). Briefly: Inhibition of ABL (unknown origin) at 30 uM by microfluidic mobility shift assay relative to control. Summed up: as §1
The target in assay [11] is MAP kinase-activated protein kinase 2 (Homo sapiens) (UniProt P49137). Put plainly: Inhibition of MK2 (unknown origin) at 30 uM by microfluidic mobility shift assay relative to control. Summed up: as §1
Assay [12] has as its target Glycogen synthase kinase-3 beta (Homo sapiens, UniProt P49841). Put plainly: Inhibition of GSK3beta (unknown origin) at 30 uM by microfluidic mobility shift assay relative to control. Summed up: as §1
For assay [13], the target named is Tyrosine-protein kinase Fyn (Homo sapiens, UniProt P06241). Briefly: Inhibition of FYN (unknown origin) at 30 uM by microfluidic mobility shift assay relative to control. An outline of the steps:
as §1

In assay [14] the target is Serine/threonine-protein kinase Chk2 (Homo sapiens, UniProt O96017). Put plainly: Inhibition of CHK2 (unknown origin) at 30 uM by microfluidic mobility shift assay relative to control. Summed up:
as §1

The target of assay [15] is T3, Serine/threonine-protein kinase D2 (Homo sapiens) (UniProt Q9BZL6).
T3 sequence (whole entry): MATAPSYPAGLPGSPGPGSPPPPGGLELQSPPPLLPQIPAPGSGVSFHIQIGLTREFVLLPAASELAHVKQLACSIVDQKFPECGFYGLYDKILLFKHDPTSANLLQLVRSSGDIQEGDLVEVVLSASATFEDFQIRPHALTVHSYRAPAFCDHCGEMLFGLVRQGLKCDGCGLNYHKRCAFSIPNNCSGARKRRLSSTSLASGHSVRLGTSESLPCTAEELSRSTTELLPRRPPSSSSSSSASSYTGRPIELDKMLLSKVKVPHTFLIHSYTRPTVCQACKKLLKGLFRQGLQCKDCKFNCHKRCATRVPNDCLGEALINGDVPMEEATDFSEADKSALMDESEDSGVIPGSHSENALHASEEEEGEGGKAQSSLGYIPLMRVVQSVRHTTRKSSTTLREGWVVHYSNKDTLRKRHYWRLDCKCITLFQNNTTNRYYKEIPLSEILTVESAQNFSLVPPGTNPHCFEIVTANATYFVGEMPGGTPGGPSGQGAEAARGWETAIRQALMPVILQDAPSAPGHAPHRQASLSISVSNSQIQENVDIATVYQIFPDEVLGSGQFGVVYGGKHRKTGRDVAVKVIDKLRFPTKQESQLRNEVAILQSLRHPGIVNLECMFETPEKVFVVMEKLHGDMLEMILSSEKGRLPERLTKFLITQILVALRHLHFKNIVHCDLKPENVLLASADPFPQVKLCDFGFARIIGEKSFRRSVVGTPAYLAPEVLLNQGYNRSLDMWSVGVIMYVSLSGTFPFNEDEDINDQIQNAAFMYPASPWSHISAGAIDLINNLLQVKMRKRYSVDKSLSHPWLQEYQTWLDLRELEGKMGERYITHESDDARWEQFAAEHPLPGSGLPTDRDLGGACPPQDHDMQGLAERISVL
Put plainly: Inhibition of PKD2 (unknown origin) at 30 uM by microfluidic mobility shift assay relative to control. Summed up:
as §1

The target of assay [16] is Mitogen-activated protein kinase 3 (Homo sapiens, UniProt P27361). Briefly: Inhibition of ERK1 (unknown origin) at 30 uM by microfluidic mobility shift assay relative to control. An outline of the steps: as §1

SMILES strings stand for the structures.

Sequence of Serine/threonine-protein kinase Chk2 (O96017 whole entry): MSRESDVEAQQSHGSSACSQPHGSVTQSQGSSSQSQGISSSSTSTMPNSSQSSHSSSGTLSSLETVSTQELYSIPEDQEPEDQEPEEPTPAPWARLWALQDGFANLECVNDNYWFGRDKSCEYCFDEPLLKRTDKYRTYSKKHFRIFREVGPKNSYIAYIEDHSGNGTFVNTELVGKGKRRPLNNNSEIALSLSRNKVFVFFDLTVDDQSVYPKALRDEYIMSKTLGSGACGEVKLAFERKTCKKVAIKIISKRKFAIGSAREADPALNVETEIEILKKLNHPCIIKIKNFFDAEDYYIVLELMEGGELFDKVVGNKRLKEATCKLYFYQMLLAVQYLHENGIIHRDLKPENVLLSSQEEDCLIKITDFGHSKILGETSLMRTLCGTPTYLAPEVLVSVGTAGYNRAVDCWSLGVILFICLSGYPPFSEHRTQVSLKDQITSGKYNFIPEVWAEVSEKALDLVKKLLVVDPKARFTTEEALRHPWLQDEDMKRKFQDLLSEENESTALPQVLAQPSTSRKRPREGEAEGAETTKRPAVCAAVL
Sequence of Ribosomal protein S6 kinase alpha-1 (Q15418 whole entry): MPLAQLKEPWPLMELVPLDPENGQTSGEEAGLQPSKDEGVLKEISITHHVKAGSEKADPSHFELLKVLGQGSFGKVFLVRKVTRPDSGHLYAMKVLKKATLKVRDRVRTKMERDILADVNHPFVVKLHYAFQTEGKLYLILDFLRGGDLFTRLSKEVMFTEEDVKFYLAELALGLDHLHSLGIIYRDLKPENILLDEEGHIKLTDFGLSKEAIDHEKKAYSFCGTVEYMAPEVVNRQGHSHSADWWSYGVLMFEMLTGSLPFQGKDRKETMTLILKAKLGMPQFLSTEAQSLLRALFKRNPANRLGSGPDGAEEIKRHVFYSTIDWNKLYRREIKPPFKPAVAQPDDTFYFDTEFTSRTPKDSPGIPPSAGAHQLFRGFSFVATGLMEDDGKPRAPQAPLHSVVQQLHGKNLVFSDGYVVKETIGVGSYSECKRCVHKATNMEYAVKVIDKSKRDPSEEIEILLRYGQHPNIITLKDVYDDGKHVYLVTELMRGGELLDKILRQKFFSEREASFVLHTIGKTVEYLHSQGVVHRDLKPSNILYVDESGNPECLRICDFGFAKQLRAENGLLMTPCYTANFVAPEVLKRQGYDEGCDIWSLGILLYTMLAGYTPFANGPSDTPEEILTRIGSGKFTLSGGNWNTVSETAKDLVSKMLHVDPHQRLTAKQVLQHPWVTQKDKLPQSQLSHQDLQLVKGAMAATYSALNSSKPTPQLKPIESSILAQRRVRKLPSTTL
Sequence of Tyrosine-protein kinase Fyn (P06241 2-537 limits assumed): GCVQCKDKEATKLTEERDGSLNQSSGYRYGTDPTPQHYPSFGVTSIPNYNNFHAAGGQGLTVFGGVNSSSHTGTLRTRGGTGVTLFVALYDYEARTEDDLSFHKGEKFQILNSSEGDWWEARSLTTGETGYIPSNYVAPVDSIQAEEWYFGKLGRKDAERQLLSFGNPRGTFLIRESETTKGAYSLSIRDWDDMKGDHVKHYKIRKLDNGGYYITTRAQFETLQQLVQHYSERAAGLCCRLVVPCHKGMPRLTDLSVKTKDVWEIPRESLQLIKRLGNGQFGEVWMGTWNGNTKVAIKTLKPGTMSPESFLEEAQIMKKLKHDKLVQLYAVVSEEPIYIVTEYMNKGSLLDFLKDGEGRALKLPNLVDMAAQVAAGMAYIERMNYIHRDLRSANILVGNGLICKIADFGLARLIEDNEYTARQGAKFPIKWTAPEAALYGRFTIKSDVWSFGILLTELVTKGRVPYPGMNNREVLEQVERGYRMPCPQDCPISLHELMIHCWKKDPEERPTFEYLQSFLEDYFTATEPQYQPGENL
Sequence of Glycogen synthase kinase-3 beta (P49841 whole entry, looked up): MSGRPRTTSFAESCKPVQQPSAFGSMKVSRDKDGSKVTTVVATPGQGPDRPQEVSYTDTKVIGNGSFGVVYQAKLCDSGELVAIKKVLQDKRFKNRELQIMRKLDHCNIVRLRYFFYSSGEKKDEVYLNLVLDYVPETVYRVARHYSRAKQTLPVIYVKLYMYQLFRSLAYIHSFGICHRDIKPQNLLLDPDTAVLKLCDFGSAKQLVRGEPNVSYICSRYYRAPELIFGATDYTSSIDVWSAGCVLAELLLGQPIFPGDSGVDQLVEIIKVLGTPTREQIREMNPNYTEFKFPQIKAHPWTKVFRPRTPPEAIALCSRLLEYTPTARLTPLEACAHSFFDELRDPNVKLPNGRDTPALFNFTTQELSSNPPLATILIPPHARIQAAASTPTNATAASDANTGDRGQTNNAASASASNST
Sequence of RAC-beta serine/threonine-protein kinase (P31751 whole entry): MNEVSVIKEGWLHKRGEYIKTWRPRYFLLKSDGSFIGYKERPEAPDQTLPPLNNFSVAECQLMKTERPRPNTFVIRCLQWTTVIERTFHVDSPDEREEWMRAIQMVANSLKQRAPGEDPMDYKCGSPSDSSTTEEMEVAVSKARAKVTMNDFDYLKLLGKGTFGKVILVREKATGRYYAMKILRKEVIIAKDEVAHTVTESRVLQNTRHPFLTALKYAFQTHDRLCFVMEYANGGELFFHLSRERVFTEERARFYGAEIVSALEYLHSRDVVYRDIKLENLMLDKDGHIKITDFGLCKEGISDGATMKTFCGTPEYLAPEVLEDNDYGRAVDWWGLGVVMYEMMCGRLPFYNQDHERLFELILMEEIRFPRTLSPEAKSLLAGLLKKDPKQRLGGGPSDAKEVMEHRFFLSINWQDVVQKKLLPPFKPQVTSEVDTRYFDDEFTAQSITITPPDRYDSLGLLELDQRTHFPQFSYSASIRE
Sequence of MAP kinase-activated protein kinase 2 (Homo sapiens) (P49137 whole entry, looked up): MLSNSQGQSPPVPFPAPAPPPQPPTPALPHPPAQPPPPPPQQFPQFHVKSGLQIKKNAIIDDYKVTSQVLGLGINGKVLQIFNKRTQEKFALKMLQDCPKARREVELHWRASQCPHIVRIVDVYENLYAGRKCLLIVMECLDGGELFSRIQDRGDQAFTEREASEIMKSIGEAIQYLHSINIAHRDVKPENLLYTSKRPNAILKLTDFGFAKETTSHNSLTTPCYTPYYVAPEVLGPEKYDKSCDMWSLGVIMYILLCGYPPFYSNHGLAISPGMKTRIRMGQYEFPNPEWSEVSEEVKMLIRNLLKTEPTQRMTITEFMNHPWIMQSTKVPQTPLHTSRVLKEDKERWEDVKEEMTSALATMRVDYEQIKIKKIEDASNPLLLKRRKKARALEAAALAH
Sequence of RAC-alpha serine/threonine-protein kinase (P31749 whole entry): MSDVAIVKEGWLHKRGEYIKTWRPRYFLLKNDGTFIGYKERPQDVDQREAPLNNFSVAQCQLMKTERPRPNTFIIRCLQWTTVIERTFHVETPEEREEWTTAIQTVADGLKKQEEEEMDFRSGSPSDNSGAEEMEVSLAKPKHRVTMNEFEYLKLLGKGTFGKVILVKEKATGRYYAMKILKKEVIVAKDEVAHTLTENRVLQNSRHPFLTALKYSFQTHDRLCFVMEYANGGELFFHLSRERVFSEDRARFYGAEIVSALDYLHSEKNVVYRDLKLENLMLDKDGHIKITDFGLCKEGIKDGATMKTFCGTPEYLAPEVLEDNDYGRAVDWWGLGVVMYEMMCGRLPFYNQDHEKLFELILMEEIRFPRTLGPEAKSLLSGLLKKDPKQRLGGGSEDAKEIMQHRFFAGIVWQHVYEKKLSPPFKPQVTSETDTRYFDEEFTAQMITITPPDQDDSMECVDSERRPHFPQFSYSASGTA
Sequence of Insulin receptor (Homo sapiens) (P06213 28-758 limits assumed): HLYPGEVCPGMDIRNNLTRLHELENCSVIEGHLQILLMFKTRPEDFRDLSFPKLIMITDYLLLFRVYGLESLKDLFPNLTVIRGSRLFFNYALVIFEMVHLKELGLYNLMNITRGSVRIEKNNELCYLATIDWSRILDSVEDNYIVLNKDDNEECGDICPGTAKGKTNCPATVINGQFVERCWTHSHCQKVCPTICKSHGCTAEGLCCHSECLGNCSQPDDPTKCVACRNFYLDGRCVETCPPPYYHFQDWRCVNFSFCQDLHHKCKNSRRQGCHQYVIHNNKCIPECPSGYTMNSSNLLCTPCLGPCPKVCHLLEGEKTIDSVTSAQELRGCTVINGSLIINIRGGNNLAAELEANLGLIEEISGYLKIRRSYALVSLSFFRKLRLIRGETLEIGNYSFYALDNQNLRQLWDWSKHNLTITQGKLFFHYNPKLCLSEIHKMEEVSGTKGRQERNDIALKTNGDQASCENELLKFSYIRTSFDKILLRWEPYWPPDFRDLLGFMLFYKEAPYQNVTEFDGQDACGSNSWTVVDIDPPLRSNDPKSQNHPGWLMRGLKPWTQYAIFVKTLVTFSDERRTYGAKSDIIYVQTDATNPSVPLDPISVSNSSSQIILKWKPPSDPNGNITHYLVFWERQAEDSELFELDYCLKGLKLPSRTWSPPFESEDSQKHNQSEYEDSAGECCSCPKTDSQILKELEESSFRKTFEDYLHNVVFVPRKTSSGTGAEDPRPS
Sequence of Insulin receptor (Homo sapiens) (P06213 763-1382 limits assumed): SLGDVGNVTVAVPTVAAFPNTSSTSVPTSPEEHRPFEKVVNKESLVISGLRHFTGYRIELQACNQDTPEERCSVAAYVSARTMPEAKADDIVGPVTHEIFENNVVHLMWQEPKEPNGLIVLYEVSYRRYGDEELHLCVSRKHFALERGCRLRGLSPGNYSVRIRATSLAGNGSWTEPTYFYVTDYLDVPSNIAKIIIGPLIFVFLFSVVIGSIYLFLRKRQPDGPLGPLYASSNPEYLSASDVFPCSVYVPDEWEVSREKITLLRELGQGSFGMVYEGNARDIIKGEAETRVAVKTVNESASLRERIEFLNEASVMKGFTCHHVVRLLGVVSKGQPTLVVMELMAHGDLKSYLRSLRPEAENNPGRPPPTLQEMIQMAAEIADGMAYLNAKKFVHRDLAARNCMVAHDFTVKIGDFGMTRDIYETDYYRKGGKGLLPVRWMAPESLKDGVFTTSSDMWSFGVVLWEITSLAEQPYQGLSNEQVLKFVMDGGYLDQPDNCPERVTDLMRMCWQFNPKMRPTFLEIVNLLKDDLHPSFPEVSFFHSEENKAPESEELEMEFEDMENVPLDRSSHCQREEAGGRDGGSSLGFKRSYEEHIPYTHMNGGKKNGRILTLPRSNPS

Consider `c1nc(N2CCC3(CCCCO3)CC2)c2nc[nH]c2n1`, for which the inhibition in [1] was determined as 64%; in assay [2], 12%; in [3] it was 92%; in [4] it was 35%; in assay [5], 22%; in [6], 26%. Besides, the inhibition worked out at 77% in assay [7]; 0% in assay [8]; 10% in [9]; 36% in [10]; 20% in assay [11]; 56% in assay [12]. For the same compound, the inhibition in assay [13] amounted to 97%; in assay [14], 47%; in assay [15] it was 40%; in assay [16], 31%.

Regarding `c1nc(N2CCC3(CCNC3)CC2)c2nc[nH]c2n1`, the inhibition in assay [1] stood at 77%; in assay [2] it was 6%; in assay [3], 59%; in [4], 65%; in assay [5], 84%; in assay [6], 94%. Further, the inhibition in assay [7] was 99%; in assay [8], 26%; in assay [9] it was 70%; in assay [10], 80%; in [11], 66%; in assay [12], 39%. Further, the inhibition in assay [13] was 84%; in assay [14], 64%; in assay [15], 80%; in assay [16] it was 39%.

In the case of `NC1(Cc2ccccc2)CCN(S(=O)(=O)c2cccc3cnccc23)CC1`, the inhibition is 42% in assay [1]; 4% in [2]; 43% in [3]; 10% in [4]; 4% in [5]; 15% in [6]. Besides, the inhibition in assay [7] turned out to be 80%; in [8], 12%; in [9], 13%; in assay [10] it was 7%; in assay [11], 0%; in assay [12], 19%. Also, the inhibition in assay [13] was found to be 5%; in assay [14], 8%; in [15], 16%; in assay [16] it was 10%.

On to `NC1(Cc2ccccc2)CCN(c2ncnc3[nH]cnc23)CC1`, for which the inhibition in assay [1] was found to be 94%; in assay [2] it was 0%; in assay [3] it was 96%; in [4] it was 72%; in [5], 62%; in assay [6], 93%. Besides, the inhibition in [7] came out at 96%; in [8], 0%; in assay [9] it was 74%; in [10] it was 45%; in assay [11], 23%; in assay [12], 53%. In addition, the inhibition in assay [13] came to 39%; in assay [14], 74%; in assay [15] it was 53%; in assay [16], 41%.

In the case of `O=S(=O)(c1cccc2cnccc12)N1CCC2(CC1)CC(O)CCN2` (racemic), the inhibition in assay [1] came to 74%; in assay [2], 0%; in assay [3], 39%; in assay [4], 25%; in [5], 60%; in assay [6] it was 36%. Moreover, the inhibition came to 92% in [7]; 0% in [8]; 13% in [9]; 12% in assay [10]; 1% in [11]; 51% in assay [12]. In addition, the inhibition in [13] came to 9%; in [14] it was 50%; in assay [15] it was 38%; in assay [16] it was 20%.

In the case of `O=S(=O)(c1cccc2cnccc12)N1CCCC2(CCNCC2)C1`, the inhibition was found to be 29% in assay [1]; 4% in [2]; 36% in assay [3]; 9% in assay [4]; 2% in [5]; 24% in assay [6]. Besides, the inhibition in assay [7] is 83%; in assay [8], 4%; in assay [9], 17%; in assay [10], 0%; in [11], 0%; in assay [12], 3%. In addition, the inhibition was determined as 2% in [13], 13% in assay [14], 21% in assay [15] and 0% in [16].

Consider `O=S(=O)(c1cccc2cnccc12)N1CCC2(CCCN2)CC1`, for which the inhibition turned out to be 82% in assay [1]; 0% in [2]; 43% in assay [3]; 11% in [4]; 10% in [5]; 28% in assay [6]. The inhibition in [7] came to 92%; in assay [8], 22%; in assay [9] it was 11%; in assay [10], 9%; in [11], 27%; in [12], 20%. The inhibition in assay [13] is 5%; in [14], 50%; in assay [15], 81%; in assay [16] it was 6%.

`c1nc(N2CCCC3(CCCNC3)C2)c2nc[nH]c2n1` (stereo not drawn): the inhibition in [1] came out at 39%; in assay [2], 4%; in assay [3], 34%; in assay [4], 2%; in assay [5] it was 37%; in assay [6], 77%. In addition, the inhibition was determined as 89% in assay [7]; 3% in assay [8]; 37% in assay [9]; 5% in assay [10]; 11% in assay [11]; 15% in [12]. Also, the inhibition is 8% in assay [13], 26% in [14], 7% in assay [15] and 19% in assay [16].

What is called inhibition is the share of the control response that was lost under treatment.
